Experiment [1] relates to Platelet. In words: Inhibition of epinephrine-induced platelet aggregation in rat blood. The class given is functional, cell-based.
For experiment [2], the system named is Platelet. Description: Inhibition of NaAA-induced platelet aggregation in rat blood. The class given is functional, cell-based.
The subject of experiment [3] is Rattus norvegicus. Description: Effect on LPS-induced Sprague-Dawley rat disseminated intravascular coagulation model assessed as prolongation of activated partial […] time at 10 mg/day or 25 mg/day, po after 2 hrs of fasting for 2 consecutive days. The class given is functional, organism-based. A digest of the protocol:
(§1)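 Male Sprague–Dawley rats (230–270 g) dosed orally in distilled water once daily for 2 days. Ketamine anaesthesia 1 h after the second dose, then LPS 20 mg/kg in saline infused into the tail vein for 3 h. Citrated plasma was used for PT, aPTT and fibrinogen, serum for FDP (semi-quantitative kit, dilution method), and serum by analyzer for AST and BUN. Mean ± SEM, ANOVA with Tukey HSD, n = 6–13 per group.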

Experiment [4] has as its system Rattus norvegicus. In words: Effect on LPS-induced Sprague-Dawley rat disseminated intravascular coagulation model assessed as amelioration of increased urea nitrogen levels at 10 mg/day or 25 mg/day, po after 2 hrs of fasting for 2 consecutive days. The class given is functional, organism-based. In a few lines: as §1
For experiment [5], the system named is Platelet. Description: Inhibition of U46619-induced platelet aggregation in rat blood. The class given is functional, cell-based.
Experiment [6] concerns Rattus norvegicus. Description: Effect on LPS-induced Sprague-Dawley rat disseminated intravascular coagulation model assessed as amelioration of increased fibrin degradation product levels at 10 mg/day or 25 mg/day, po after 2 hrs of fasting for 2 consecutive days. The class given is functional, organism-based. A digest of the protocol: as §1
The test system of experiment [7] is Rattus norvegicus. In words: Effect on LPS-induced Sprague-Dawley rat disseminated intravascular coagulation model assessed as prolongation of prothrombin time at 10 mg/day or 25 mg/day, po after 2 hrs of fasting for 2 consecutive days. The class given is functional, organism-based. A digest of the protocol: as §1
Experiment [8] relates to Platelet. Description: Inhibition of ADP-induced platelet aggregation in rat blood. The class given is functional, cell-based. In a few lines: (§2)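 Rat heart blood in 2.2% citrate, spun at 200g for 10 min to give PRP, adjusted to 400–450 × 10⁶ platelets/ml with saline. PRP pre-incubated 3 min, then sample or vehicle added, with ADP (2–5 × 10⁻⁶ M) or collagen (2–5 × 10⁻⁶ g/ml) added 1 min later. Aggregation read on an aggregometer and the 50% inhibitory concentration determined.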

In experiment [9] the test system is Platelet. In words: Inhibition of collagen-induced platelet aggregation in rat blood. The class given is functional, cell-based. In a few lines:
as §2

Experiment [10] deals with Rattus norvegicus. In words: Effect on Sprague-Dawley rat disseminated intravascular coagulation model assessed as suppression of LPS-induced aspartate aminotransferase levels at 10 mg/day or 25 mg/day, po after 2 hrs of fasting for 2 consecutive days. The class given is functional, organism-based. A digest of the protocol:
as §1

Experiment [11] deals with Rattus norvegicus. Description: Effect on Sprague-Dawley rat disseminated intravascular coagulation model assessed as prevention of LPS-induced decrease in fibrinogen level at 10 mg/day or 25 mg/day, po after 2 hrs of fasting for 2 consecutive days. The class given is functional, organism-based. A digest of the protocol: as §1

Each structure is given as a SMILES string. Calls of active or inactive are those of the source. No cut-off for these calls is given here.

For `Oc1cc2c(cc1O)[C@@H](Cc1cccc3ccccc13)NCC2`, the half-maximal inhibitory concentration (IC50) in the experiment on Platelet [1] was determined as 2400 nM; in the experiment with Platelet [2], 11 µM; in the experiment with Platelet [5] it was 20 µM. For the same compound, the outcome with Rattus norvegicus [3], with Rattus norvegicus [4], in the experiment on Rattus norvegicus [6] and with Rattus norvegicus [7] was Active.

In the case of `Oc1cc2c(cc1O)[C@H](Cc1cccc3ccccc13)NCC2`, the half-inhibitory concentration (IC50) in the experiment with Platelet [1] is 380 nM; with Platelet [2], 5.6 µM; in the experiment on Platelet [8] it was 270 µM; in the experiment on Platelet [9] it was 69 µM; in the experiment with Platelet [5] it was 16 µM. The result with Rattus norvegicus [3], in the experiment on Rattus norvegicus [4], with Rattus norvegicus [6] and in the experiment with Rattus norvegicus [7] was Active.

As to `Oc1cc2c(cc1O)[C@@H](Cc1ccc3ccccc3c1)NCC2`, the outcome in the experiment with Rattus norvegicus [10], in the experiment with Rattus norvegicus [3], with Rattus norvegicus [4], in the experiment on Rattus norvegicus [6] and in the experiment with Rattus norvegicus [7] was Active. The results for the IC50 in the experiment on Platelet [1], with Platelet [2] and in the experiment with Platelet [5] were 15000 nM, 7.9 µM and 49 µM, respectively.

`Oc1ccc(C[C@H]2NCCc3cc(O)c(O)cc32)cc1` [(+)-HIGENAMINE]: the result in the experiment on Rattus norvegicus [10], with Rattus norvegicus [3], in the experiment on Rattus norvegicus [4], in the experiment with Rattus norvegicus [6] and in the experiment with Rattus norvegicus [7] was Active. For the same compound, the IC50 in the experiment on Platelet [1] was 14000 nM; in the experiment on Platelet [2], 11 µM; in the experiment with Platelet [8], over 1000 µM; with Platelet [5] it was 15 µM.

With `Oc1cc2c(cc1O)[C@H](Cc1ccc3ccccc3c1)NCC2`, the outcome in the experiment with Rattus norvegicus [10], in the experiment with Rattus norvegicus [11], with Rattus norvegicus [3], in the experiment on Rattus norvegicus [4], with Rattus norvegicus [6] and in the experiment with Rattus norvegicus [7] was Active. In addition, the half-inhibitory concentration (IC50) with Platelet [1] turned out to be 900 nM; in the experiment with Platelet [2] it was 6.2 µM; with Platelet [5], 61 µM.

As for `Oc1ccc(C[C@@H]2NCCc3cc(O)c(O)cc32)cc1` [(-)-HIGENAMINE], the outcome in the experiment on Rattus norvegicus [10], in the experiment with Rattus norvegicus [11], in the experiment with Rattus norvegicus [3], in the experiment with Rattus norvegicus [4], in the experiment with Rattus norvegicus [6] and with Rattus norvegicus [7] was Active. Moreover, the half-maximal inhibitory concentration (IC50) in the experiment on Platelet [1] is 1600 nM; with Platelet [2] it was 9.1 µM; in the experiment on Platelet [5], 25 µM.

On to `CC(=O)Oc1ccccc1C(=O)O` [ASPIRIN], for which the IC50 is 53000 nM in the experiment with Platelet [1]; 66 µM in the experiment with Platelet [2]; over 1000 µM with Platelet [8]; 420 µM in the experiment on Platelet [9]; 340 µM in the experiment on Platelet [5].

A word on the IC50: it is the concentration needed to halve the response being measured. Lower therefore signals higher potency.

These data come from ChEMBL document CHEMBL1154998, “Enantioselective synthesis of (R)-(+)- and (S)-(-)-higenamine and their analogues with effects on platelet aggregation and experimental animal model of disseminated intravascular coagulation” (Bioorg Med Chem Lett, 2008).
